ChEMBL document CHEMBL5329210, “Novel piperazine-1,2,3-triazole leads for the potential treatment of pancreatic cancer” (RSC Med Chem, 2023)

What was measured:
[1] = system: MIA PaCa-2; test: Inhibition of cell growth of human MIA PaCa-2 cells measured after 72 hrs by MTT assay; assay type: functional
Outline: (§1)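 MTT read-out. Cancer lines were grown in DMEM with 10% FBS, glutamine and antibiotics. MCF10A was grown in DMEM:F12 with 5% horse serum, EGF, hydrocortisone, cholera toxin and insulin. Cells were plated in duplicate at 2500–4000/well, and drug was added 24 h later. After 72 h, absorbance was read at 540 nm. Single-point lines used 25 μM. GI50 is 50% growth inhibition versus untreated control. n = 3.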

[2] = system: A2780; test: Inhibition of cell growth of human A2780 cells measured after 72 hrs by MTT assay; assay type: functional; outline: as §1
[3] = system: BE(2)-C; test: Inhibition of cell growth of human BE2C cells measured after 72 hrs by MTT assay; assay type: functional; outline: as §1
[4] = system: HT-29; test: Inhibition of cell growth of human HT-29 cells measured after 72 hrs by MTT assay; assay type: functional; outline: as §1
[5] = system: HPAC; test: Inhibition of cell growth of human HPAC cells at 25 uM measured after 72 hrs by MTT assay relative to control; assay type: functional; outline: as §1
[6] = system: HT-29; test: Inhibition of cell growth of human HT-29 cells at 25 uM measured after 72 hrs by MTT assay relative to control; assay type: functional; outline: as §1
[7] = system: MCF7; test: Inhibition of cell growth of human MCF7 cells measured after 72 hrs by MTT assay; assay type: functional; outline: as §1
[8] = system: MIA PaCa-2; test: Inhibition of cell growth of human MIA PaCa-2 cells at 25 uM measured after 72 hrs by MTT assay relative to control; assay type: functional; outline: as §1
[9] = system: MCF7; test: Inhibition of cell growth of human MCF7 cells at 25 uM measured after 72 hrs by MTT assay relative to control; assay type: functional; outline: as §1
[10] = Inhibition of cell growth of human MCF-10A cells measured after 72 hrs by MTT assay; assay type: toxicity, cell-based; outline: as §1
[11] = system: BXPC-3; test: Inhibition of cell growth of human BXPC-3 cells measured after 72 hrs by MTT assay; assay type: functional; outline: as §1
[12] = system: A2780; test: Inhibition of cell growth of human A2780 cells at 25 uM measured after 72 hrs by MTT assay relative to control; assay type: functional; outline: as §1
[13] = system: Capan-2; test: Inhibition of cell growth of human Capan-2 cells at 25 uM measured after 72 hrs by MTT assay relative to control; assay type: functional; outline: as §1
[14] = system: ASPC1; test: Inhibition of cell growth of human ASPC1 cells at 25 uM measured after 72 hrs by MTT assay relative to control; assay type: functional; outline: as §1
[15] = system: HPAC; test: Inhibition of cell growth of human HPAC cells measured after 72 hrs by MTT assay; assay type: functional; outline: as §1
[16] = system: ASPC1; test: Inhibition of cell growth of human ASPC1 cells measured after 72 hrs by MTT assay; assay type: functional; outline: as §1
[17] = Inhibition of cell growth of human MCF-10A cells at 25 uM measured after 72 hrs by MTT assay relative to control; assay type: toxicity, cell-based; outline: as §1
[18] = system: PANC-1; test: Inhibition of cell growth of human PANC-1 cells measured after 72 hrs by MTT assay; assay type: functional; outline: as §1
[19] = system: BXPC-3; test: Inhibition of cell growth of human BXPC-3 cells at 25 uM measured after 72 hrs by MTT assay relative to control; assay type: functional; outline: as §1
[20] = system: BE(2)-C; test: Inhibition of cell growth of human BE2C cells at 25 uM measured after 72 hrs by MTT assay relative to control; assay type: functional; outline: as §1
[21] = system: PANC-1; test: Inhibition of cell growth of human PANC-1 cells at 25 uM measured after 72 hrs by MTT assay relative to control; assay type: functional; outline: as §1
[22] = system: Capan-2; test: Inhibition of cell growth of human Capan-2 cells measured after 72 hrs by MTT assay; assay type: functional; outline: as §1
[23] = Inhibition of cell growth of human HPDE cells at 25 uM measured after 72 hrs by CCK8 assay relative to control; assay type: toxicity, cell-based
Outline: (§2)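 Single 25 μM exposure, read by CCK-8, n = 3, relative to control. Seeding was 3×10^3/well for MiaPaCa2, 7×10^3/well for BxPC3 (in RPMI-1640/10% FBS) and 1×10^4/well for HPDE (in KSFM with rEGF/BPE). After 24 h attachment, cells were exposed for 72 h. CCK-8 was then incubated for 1 h, and A450 minus A650 was compared with 0.5% DMSO.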

[24] = Inhibition of cell growth of human SJG2 cells measured after 72 hrs by MTT assay; assay type: functional; conditions: SJ-G2; outline: as §1
[25] = system: DU-145; test: Inhibition of cell growth of human DU-145 cells measured after 72 hrs by MTT assay; assay type: functional; outline: as §1
[26] = system: NCI-H460; test: Inhibition of cell growth of human NCI-H460 cells measured after 72 hrs by MTT assay; assay type: functional; outline: as §1
[27] = system: BXPC-3; test: Inhibition of cell growth of human BXPC-3 cells at 25 uM measured after 72 hrs by CCK8 assay relative to control; assay type: functional; outline: as §2
[28] = system: U-87 MG; test: Inhibition of cell growth of human U87 cells measured after 72 hrs by MTT assay; assay type: functional, U-87MG ATCC; outline: as §1
[29] = system: A-431; test: Inhibition of cell growth of human A-431 cells measured after 72 hrs by MTT assay; assay type: functional; outline: as §1
[30] = system: MIA PaCa-2; test: Inhibition of cell growth of human MIA PaCa-2 cells at 25 uM measured after 72 hrs by CCK8 assay relative to control; assay type: functional; outline: as §2

For `O=S(=O)(c1ccccc1C(F)(F)F)N1CCN(CCCn2cc(-c3ccc(Br)cc3)nn2)CC1`, the GI50 [1] was > 50 µM, the GI50 [2] was 14 µM and the GI50 [3] was 38 µM. For the same compound, the GI50 [4] was 10 µM, the inhibition at 25 µM [5] was 42% and the inhibition at 25 µM [6] was 92%. It also gave a GI50 [7] of 9.2 µM, an inhibition at 25 µM [8] of 70% and an inhibition at 25 µM [9] of 87%. For the same compound, the GI50 at 72 h [10] was 12 µM, the GI50 [11] was > 50 µM and the inhibition at 25 µM [12] was 68%. For the same compound, the inhibition at 25 µM [13] was 65%, the inhibition at 25 µM [14] was 51% and the GI50 [15] was > 50 µM. The GI50 [16] was > 50 µM, the inhibition at 72 h, 25 µM [17] was 72% and the GI50 [18] was > 50 µM. For the same compound, the inhibition at 25 µM [19] was < 10%, the inhibition at 25 µM [20] was 58% and the inhibition at 25 µM [21] was 53%. For the same compound, the GI50 [22] was 23 µM.

For `COc1ccc(S(=O)(=O)N2CCN(CCCn3cc(-c4cccc(OC)c4)nn3)CC2)cc1`, the inhibition at 72 h, 25 µM [23] was 33.9%, the GI50 [1] was > 50 µM and the GI50 [2] was 27 µM. The GI50 [3] was > 50 µM, the GI50 [4] was 30 µM and the GI50 [7] was 38 µM. For the same compound, the GI50 [24] was 32 µM, the GI50 at 72 h [10] was > 50 µM and the GI50 [25] was > 50 µM. The GI50 [26] was > 50 µM, the inhibition at 25 µM [27] was < 10% and the GI50 [28] was > 50 µM. The GI50 [29] was > 50 µM and the inhibition at 25 µM [30] was 20.3%.

With `COc1cccc(-c2cn(CCCN3CCN(S(=O)(=O)c4ccc(Br)cc4)CC3)nn2)c1` the inhibition at 72 h, 25 µM [23] was 32.6%, the GI50 [1] was > 50 µM and the GI50 [2] was 20 µM. For the same compound, the GI50 [3] was 20 µM, the GI50 [4] was 18 µM and the GI50 [7] was 14 µM. It also gave a GI50 [24] of 23 µM, a GI50 at 72 h [10] of 29 µM and a GI50 [25] of 25 µM. The GI50 [26] was 35 µM, the inhibition at 25 µM [27] was 10.7% and the GI50 [28] was > 50 µM. For the same compound, the GI50 [29] was 40 µM and the inhibition at 25 µM [30] was < 10%.

`COc1ccc(-c2cn(CCCN3CCN(S(=O)(=O)c4ccc(C(F)(F)F)cc4)CC3)nn2)cc1` gave a GI50 [1] of 7.8 µM, a GI50 [2] of 6.2 µM and a GI50 [3] of 6.4 µM. For the same compound, the GI50 [4] was 8.6 µM, the GI50 [7] was 6.1 µM and the GI50 at 72 h [10] was 4.9 µM. It also gave a GI50 [11] of 12 µM, a GI50 [15] of 16 µM and a GI50 [16] of 14 µM. It also gave a GI50 [18] of 5.2 µM and a GI50 [22] of 8.4 µM.
